Test [1] has as its target Angiotensin-converting enzyme (Homo sapiens, UniProt P12821). The experiment in a line: Inhibition of human recombinant ACE by fluorimetry.
Test [2] has as its target T1, Neprilysin (Sus scrofa, UniProt P19621).
T1 sequence (P19621 whole entry): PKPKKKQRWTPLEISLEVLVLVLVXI
Kind of test: Inhibition of pig kidney NEP by fluorimetry. The method in brief: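 Fluorescence was read at λex 340 nm and λem 530 nm. IC50 was derived from inhibition curves, and the assay was validated with a reference inhibitor IC50.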

Test [3] deals with T2, Endothelin-converting enzyme 1 (Homo sapiens, UniProt P42892).
T2 sequence (P42892 whole entry): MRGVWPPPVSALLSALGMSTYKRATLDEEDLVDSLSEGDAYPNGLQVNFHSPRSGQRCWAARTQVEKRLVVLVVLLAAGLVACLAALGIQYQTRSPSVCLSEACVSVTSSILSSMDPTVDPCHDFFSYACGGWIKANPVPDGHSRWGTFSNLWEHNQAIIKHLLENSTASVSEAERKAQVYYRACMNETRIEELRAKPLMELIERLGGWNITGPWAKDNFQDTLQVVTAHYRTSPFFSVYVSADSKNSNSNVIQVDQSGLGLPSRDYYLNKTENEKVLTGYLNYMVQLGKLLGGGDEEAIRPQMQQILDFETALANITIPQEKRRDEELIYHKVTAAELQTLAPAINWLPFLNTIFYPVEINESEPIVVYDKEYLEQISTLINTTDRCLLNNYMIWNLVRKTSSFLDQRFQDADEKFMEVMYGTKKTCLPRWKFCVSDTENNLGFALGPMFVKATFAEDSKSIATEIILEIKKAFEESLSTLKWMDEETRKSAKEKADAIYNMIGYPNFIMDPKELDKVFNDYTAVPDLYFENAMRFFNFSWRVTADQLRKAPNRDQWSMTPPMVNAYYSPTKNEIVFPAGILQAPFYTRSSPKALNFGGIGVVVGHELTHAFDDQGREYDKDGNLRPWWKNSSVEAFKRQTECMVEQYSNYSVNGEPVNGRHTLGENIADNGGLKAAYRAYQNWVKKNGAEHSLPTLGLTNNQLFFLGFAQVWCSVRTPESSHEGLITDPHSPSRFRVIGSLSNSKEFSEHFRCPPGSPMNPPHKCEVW
The experiment in a line: Inhibition of human recombinant ECE1 by fluorimetry.

For nine compounds, IC50 results are on record in ChEMBL document CHEMBL1154033, “Synthesis and enzymatic evaluation of novel partially fluorinated thiol dual ACE/NEP inhibitors” (Bioorg Med Chem Lett, 2009).

Sequence of Angiotensin-converting enzyme (P12821 whole entry): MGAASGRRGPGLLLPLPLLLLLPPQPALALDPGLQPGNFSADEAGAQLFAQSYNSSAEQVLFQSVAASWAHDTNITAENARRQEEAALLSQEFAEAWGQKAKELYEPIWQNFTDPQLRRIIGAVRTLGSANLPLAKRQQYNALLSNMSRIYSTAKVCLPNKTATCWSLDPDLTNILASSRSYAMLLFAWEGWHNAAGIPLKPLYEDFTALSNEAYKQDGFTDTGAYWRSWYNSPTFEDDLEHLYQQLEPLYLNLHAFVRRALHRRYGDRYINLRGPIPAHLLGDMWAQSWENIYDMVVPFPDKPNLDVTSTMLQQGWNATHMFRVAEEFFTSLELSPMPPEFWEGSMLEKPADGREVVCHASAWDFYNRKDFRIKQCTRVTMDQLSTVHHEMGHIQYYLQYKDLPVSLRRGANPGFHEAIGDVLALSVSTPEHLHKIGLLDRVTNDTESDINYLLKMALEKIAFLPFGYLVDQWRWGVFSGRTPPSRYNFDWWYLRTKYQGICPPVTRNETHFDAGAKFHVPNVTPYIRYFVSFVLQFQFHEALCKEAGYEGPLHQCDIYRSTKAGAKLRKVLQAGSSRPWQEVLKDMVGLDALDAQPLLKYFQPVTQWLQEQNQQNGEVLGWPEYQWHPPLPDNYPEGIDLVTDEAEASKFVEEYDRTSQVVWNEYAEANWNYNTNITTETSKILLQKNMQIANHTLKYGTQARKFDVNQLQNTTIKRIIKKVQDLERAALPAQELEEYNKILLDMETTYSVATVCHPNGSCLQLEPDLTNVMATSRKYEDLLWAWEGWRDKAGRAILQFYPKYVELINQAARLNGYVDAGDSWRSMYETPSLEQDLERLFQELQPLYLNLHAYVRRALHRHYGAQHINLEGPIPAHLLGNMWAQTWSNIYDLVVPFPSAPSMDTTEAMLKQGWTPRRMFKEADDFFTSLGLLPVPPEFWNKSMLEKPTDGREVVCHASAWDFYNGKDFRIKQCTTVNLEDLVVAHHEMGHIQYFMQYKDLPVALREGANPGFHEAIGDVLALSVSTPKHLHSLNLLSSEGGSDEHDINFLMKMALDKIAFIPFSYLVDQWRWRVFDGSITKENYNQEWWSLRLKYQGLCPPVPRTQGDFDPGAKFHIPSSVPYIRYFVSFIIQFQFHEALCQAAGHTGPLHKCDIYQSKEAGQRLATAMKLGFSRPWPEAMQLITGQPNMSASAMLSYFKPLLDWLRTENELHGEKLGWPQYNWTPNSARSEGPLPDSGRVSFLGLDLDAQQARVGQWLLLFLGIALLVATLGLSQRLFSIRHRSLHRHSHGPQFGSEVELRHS

On to `O=C(CC(S)C(F)(F)F)NC(Cc1c[nH]c2ccccc12)C(=O)O` (stereo not drawn), for which the IC50 (usually the concentration that gives 50% inhibition) in test [1] is 0.4 µM; in test [2], 0.58 µM; in test [3], more than 10 µM.
Take `O=C(CC(S)C(F)(F)F)NC(Cc1ccccc1)C(=O)O` (stereo not drawn): the IC50 in test [1] was 0.83 µM; in test [2], 0.3 µM; in test [3] it was more than 10 µM.
With `O=C(CC(S)C(F)(F)F)NC(Cc1ccc(F)cc1)C(=O)O` (stereo not drawn), the results for the IC50 in test [1], in test [2] and in test [3] were 0.3 µM, 0.23 µM and more than 10 µM, respectively.
Take `O=C(O)CNC(=O)C(CS)Cc1ccccc1` (stereo not drawn) [THIORPHAN]: in test [2], it took 0.0062 µM to reach half-maximal inhibition (IC50).
Take `O=C(CC(S)C(F)(F)F)NC(Cc1ccccc1)C(=O)NC(Cc1ccc(O)cc1)C(=O)O` (stereo not drawn): the IC50 in test [1] was 0.28 µM; in test [2], 0.43 µM; in test [3], more than 10 µM.
`CC(C)CC(S)CC(=O)NC(Cc1ccccc1)C(=O)NC(Cc1ccc(O)cc1)C(=O)O` (stereo not drawn) came in with an IC50 in test [2] of 0.05 µM.
Take `O=C(CC(S)C(F)(F)F)NC(Cc1ccc(O)cc1)C(=O)O` (stereo not drawn): the IC50 in test [1] was 0.16 µM; in test [2] it was 0.08 µM; in test [3] it was more than 10 µM.
For `CC(C)CC(S)CC(=O)NC(Cc1ccccc1)C(=O)O` (stereo not drawn), in that order: more than 10 µM, 0.041 µM and more than 10 µM.
Take `O=C(CC(S)C(F)(F)C(F)(F)F)NC(Cc1ccccc1)C(=O)O` (stereo not drawn): the figures for the IC50 in test [1], in test [2] and in test [3] were 1.01 µM, 1.15 µM and 2.42 µM, respectively.
